# CHRM4 antagonist – antagonists of human muscarinic M4 receptor (CHRM4) | P08173 | inhibition, % at 3 µM | CHO-hM4 cells, ACh EC80, Fluo-8 calcium fluorescence | hit rate 0.73% among 360,000;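 active = inhibition above its plate's cutoff, the mean inhibition of sample wells plus 3 SD, cut at about 27% in these data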;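 also: 0% = acetylcholine EC80 with DMSO and 100% = DMSO without agonist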
# M4 ag – CHRM4 agonism in calcium assay; P08173; activation, % at 3 µM; CHO-K1 hM4/Gqi5, Fluo-8 calcium fluorescence; vehicle 0%, full acetylcholine response 100%; hit rate 0.14% among 360,000;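 active = activation above the run mean over all test wells plus 3 SD, cut at about 32% in these data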;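 also: peak over basal fluorescence ratio per well then scaled between controls; 0% = DMSO wells and 100% = acetylcholine at EC100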
# CHRM4 PAM – potentiates acetylcholine response at human M4 receptor; P08173; CHO-K1 hM4/Gqi5, Fluo-8 calcium fluorescence, ACh EC20; 0% = ACh EC20, 100% = maximal ACh; activation, % at 3 µM; hit rate 0.4% among 360,000;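 active = activation above its plate's cutoff, the mean activation of sample wells plus 3 SD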
# CHRM5 antagonist – CHRM5 antagonism in calcium assay; AID 624040; hit rate 0.59% among 360,000; P08912; inhibition, % at 3 µM; CHO-hM5 cells, Fluo-8 calcium fluorescence, ACh EC80;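 active = inhibition above a per-plate cutoff, the mean of that plate's test compounds plus 3 SD, cut at about 27% in these data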;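 also: 0% = acetylcholine EC80 with DMSO and 100% = DMSO without agonist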
# CHRM5 PAM – potentiates acetylcholine response at human M5 receptor | CHO-K1 hM5, Fluo-8 calcium, ACh EC20 PAM; 0% = ACh EC20, 100% = ACh EC100 | activation, % at 3 µM | hit rate 0.3% among 360,000 | AID 624038;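 active = activation above the run cutoff, the mean activation of all test compounds plus 3 SD, cut at about 18% in these data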
#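 Probe or stimulus: acetylcholine, EC20 level; Assay system: human M5 receptor in CHO-K1 cells; Schedule: compound preincubation 140 s before EC20 acetylcholine addition; Technique: intracellular calcium via Fluo-8 fluorescence; Dosing: single-point, 3 µM nominal; Read-out basis: percent activation from peak-over-basal fluorescence ratio, scaled EC20-to-EC100 acetylcholine; Repeats: one well per compound, no replicates.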
# CHRM5 agonist – CHRM5 agonism in calcium assay; CHO-K1 hM5 cells, Fluo-8 calcium fluorescence; 0% DMSO wells, 100% maximal acetylcholine response; hit rate 0.19% among 360,000; activation, % at 3 µM;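 active = activation above the run's mean over test compounds plus 3 SD, cut at about 23% in these data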;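 also: signal is peak over basal fluorescence ratio across the kinetic read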
# Starred values were filed as active, the others as inactive. Most compounds without a hit are left out; they make up all but 1.9% or so of the library.
SMILES,CHRM4 antagonist,M4 ag,CHRM4 PAM,CHRM5 antagonist,CHRM5 PAM,CHRM5 agonist
Oc1c(Cl)cc(Cl)cc1CNc1nc2ccccc2[nH]1,18,10,-11,37*,-20,0
S=C(Nc1cc(Cl)cc(Cl)c1)NC1CCN(Cc2ccccc2)CC1,20,35*,-13,28*,-14,12
Cc1cc(C)n2nc(SCC(=O)N3CCC(C)CC3)nc2n1,0,1,1,19,3,-1
CN(C)CC(=O)Nc1ccc2c(c1)[C@H]1C[C@H](CC(=O)NCc3ccc4c(c3)OCO4)O[C@H](CO)[C@H]1O2,2,0,2,-2,6,0
COc1ccc(C(=O)Nc2ccc(Cl)cc2F)cc1S(=O)(=O)N1CCCC1,-9,6,-6,7,-5,1
Cc1oc(-c2ccccc2Cl)nc1CS(=O)CC(=O)NCc1ccc2c(c1)OCO2 (stereo unspecified),-10,2,3,-26,23*,-1
CSc1ccccc1NC(=O)CN1CCCCC1C (stereo unspecified),10,-1,-1,35*,-17,-7
O=C1/C(=C\c2c(NCCOCCO)nc3ccccn3c2=O)SC(=S)N1Cc1ccco1,24,19,-12,19,-10,60*
Cc1ccc(/C=C/C(=O)c2cc(Br)ccc2OC(=O)c2ccco2)cc1,-8,0,7,-6,21*,-3
COc1cccc2c1C(=O)c1c(O)c3c(c(O)c1C2=O)C[C@@](O)(C(=O)CO)C[C@@H]3O[C@H]1C[C@H](N)[C@H](O)[C@H](C)O1,6,15,-7,15,-11,8
COC(=O)CSc1nc(-c2cccs2)ccc1C#N,74*,4,-30,3,-8,-4
O=C(Nc1ccc(Cl)cc1)Nc1ccccc1NS(=O)(=O)c1cccs1,19,23,-19,44*,-19,7
N#Cc1ccc(C(=O)N2CCCC(c3cc(C(=O)NCc4cccnc4)no3)C2)cc1 (stereo unspecified),-27,3,3,-11,2,-1
Cc1nc2ccccc2cc1OCc1ccc(Cl)cc1,19,5,-14,30*,-14,6
COc1ccc(C(=O)NC(=S)NCc2cccnc2)cc1Cl,0,0,2,21,-4,-3
O=C(N/N=C/c1cccc2cccnc12)c1ccccc1O,35*,7,-26,25,-9,5
COC(=O)C1=C[C@@H](C(=O)OC)[C@@H]2C3=C(C(=O)C2(C)C)[C@H](c2ccccc2)[C@@H]2C(=O)N(C)C(=O)[C@@H]2[C@@H]3C1,0,1,2,12,6,3
CC1=C(C(=O)N(C(C)C)C(C)C)CC(CC(=O)NCc2ccco2)C(=O)N1Cc1ccccc1 (stereo unspecified),-9,-1,2,6,-6,2
COc1ccc(C(=O)OC2CCN(C)CC2)cc1,-15,1,31*,-11,4,-7
CN1CCN(c2ccncc2S(=O)(=O)N2CCCCC2)CC1,-1,1,-3,0,-20,-6
CC(C)Cn1c(-c2ccc(F)cc2)n[nH]c1=S,18,-1,-11,3,-4,-10
Cc1ccc(NC(C(=O)c2ccccc2)c2ccccc2)cc1 (stereo unspecified),2,-2,1,6,-8,-12
COCC1CCCCN1C(=O)c1cc(COc2ccc3ncccc3c2)on1 (stereo unspecified),34*,32*,-12,39*,-14,7
Cc1cc(C)c2nc(N(CCCN(C)C)C(=O)c3ccc4c(c3)OCCO4)sc2c1,19,15,29*,10,-23,-8
COc1ccc(CN(C(=O)c2ccccc2Br)C2CCS(=O)(=O)C2)cc1 (stereo unspecified),-1,1,5,2,-3,1
O=C(CN1CCCC1)Nc1c(Cl)cccc1Cl,1,1,-1,10,-1,-3

# High-throughput results as filed in PubChem.
